# In ChEMBL document CHEMBL1130284, “Analogues of N alpha-(4-amino-4-deoxypteroyl)-N delta-hemiphthaloyl-L-ornithine (PT523) modified in the side chain: synthesis and biological evaluation” (J Med Chem, 1997):
# Key:
# 786-0 [1] = assay: The IC50 value was measured on 786-0 cell line in ovarian tumor t; format: functional, cell-based; conditions: Homo sapiens, in the assay text read “renal” for “ovarian”
# How it was run: (§1)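 Standard NCI cell-line panel protocol. Cells plated in 96-well format and treated continuously with drug for 48 h. Total protein stained with Sulforhodamine B and IC50 derived.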
# A549 = assay: In vitro antitumor activity against A549 human non-small lung carcinoma cells containing 10% fetal bovine serum; format: functional, cell-based
# How it was run: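 Cells plated at 2000-3000/well in RPMI with 10% fetal bovine serum and left to adhere for 24 h at 37 °C in humidified 5% CO2. Drug (0.1-1000 nM) then added for a further 72 h of continuous exposure. Sulforhodamine B staining read-out. Growth taken as % of untreated controls and plotted against log drug concentration to give IC50.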
# ACHN = assay: The IC50 value was measured on ACHN cell line in renal tumor type.; format: functional, cell-based; conditions: Homo sapiens; how it was run: as §1
# DU-145 = assay: The IC50 value was measured on DU-145 cell line in prostate tumor type.; format: functional, cell-based; conditions: Homo sapiens; how it was run: as §1
# EKVX = assay: The IC50 value was measured on EKVX cell line in NSCL tumor type.; format: functional, cell-based; conditions: Homo sapiens; how it was run: as §1
# HCT-116 = assay: The IC50 value was measured on HCT116 cell line in colon tumor type.; format: functional, cell-based; conditions: Homo sapiens; how it was run: as §1
# HT-29 = assay: The IC50 value was measured on HT-29 cell line in colon tumor type.; format: functional, cell-based; conditions: Homo sapiens; how it was run: as §1
# KM12 = assay: The IC50 value was measured on KM-12 cell line in colon tumor type.; format: functional, cell-based; conditions: Homo sapiens; how it was run: as §1
# NCI/ADR-RES = assay: The IC50 value was measured on MCF7-ADR cell line in breast tumor type.; format: functional, cell-based; conditions: Homo sapiens; how it was run: as §1
# LOX IMVI [2] = assay: The IC50 value was measured on LOX IMVI cell line in melanoma tumor ty; format: functional, cell-based; conditions: Homo sapiens; how it was run: as §1
# MCF7 = assay: The IC50 value was measured on MCF-7 cell line in breast tumor type; format: functional, cell-based; conditions: Homo sapiens; how it was run: as §1
# Malme-3M = assay: The IC50 value was measured on MALME-3M cell line in melanoma tumor type; format: functional, cell-based; conditions: Homo sapiens; how it was run: as §1
# NCI-H23 = assay: The IC50 value was measured on NCl-H23 cell line in NSCL tumor type.; format: functional, cell-based; conditions: Homo sapiens; how it was run: as §1
# NCI-H460 = assay: The IC50 value was measured on NCl-H460 cell line in NSCL tumor type; format: functional, cell-based; conditions: Homo sapiens; how it was run: as §1
# NCI-H522 = assay: The IC50 value was measured on NCl-H522 cell line in NSCL tumor type.; format: functional, cell-based; conditions: Homo sapiens; how it was run: as §1
# OVCAR-3 [3] = assay: The IC50 value was measured on OVCAR-3 cell line in ovarian tumor t; format: functional, cell-based; conditions: Homo sapiens; how it was run: as §1
# OVCAR-8 = assay: The IC50 value was measured on OVCAR-8 cell line in ovarian tumor type.; format: functional, cell-based; conditions: Homo sapiens; how it was run: as §1
# OVCAR-5 = assay: The IC50 value was measured on OVCAR-5 cell line in ovarian tumor type.; format: functional, cell-based; conditions: Homo sapiens; how it was run: as §1
# PC-3 = assay: The IC50 value was measured on PC-3 cell line in prostate tumor type.; format: functional, cell-based; conditions: Homo sapiens; how it was run: as §1
# SF-268 = assay: The IC50 value was measured on SF-268 cell line in CNS tumor type.; format: functional, cell-based; conditions: Homo sapiens; how it was run: as §1
# SW-620 = assay: The IC50 value was measured on SW-620 cell line in colon tumor type.; format: functional, cell-based; conditions: Homo sapiens; how it was run: as §1
# SF-539 = assay: The IC50 value was measured on SF-539 cell line in CNS tumor type.; format: functional, cell-based; conditions: Homo sapiens; how it was run: as §1
# SK-MEL-28 = assay: The IC50 value was measured on SKMEL-28 cell line in melanoma tumor type.; format: functional, cell-based; conditions: Homo sapiens; how it was run: as §1
# SNB-75 = assay: The IC50 value was measured on SNB-75 cell line in CNS tumor type.; format: functional, cell-based; conditions: Homo sapiens; how it was run: as §1
# SK-MEL-5 = assay: The IC50 value was measured on SK-MEL-5 cell line in melanoma tumor type.; format: functional, cell-based; conditions: Homo sapiens; how it was run: as §1
# UO-31 = assay: The IC50 value was measured on UO-31 cell line in renal tumor type.; format: functional, cell-based; conditions: Homo sapiens; how it was run: as §1
# UACC-62 = assay: The IC50 value was measured on UACC-62 cell line in melanoma tumor type.; format: functional, cell-based; conditions: Homo sapiens; how it was run: as §1
# HCT-15 = assay: The IC50 value was measured on HCT-15 cell line in colon tumor type.; format: functional, cell-based; conditions: Homo sapiens; how it was run: as §1
# [4] = target: T1, Dihydrofolate reductase (Homo sapiens) (UniProt P00374)
# T1 sequence (whole entry): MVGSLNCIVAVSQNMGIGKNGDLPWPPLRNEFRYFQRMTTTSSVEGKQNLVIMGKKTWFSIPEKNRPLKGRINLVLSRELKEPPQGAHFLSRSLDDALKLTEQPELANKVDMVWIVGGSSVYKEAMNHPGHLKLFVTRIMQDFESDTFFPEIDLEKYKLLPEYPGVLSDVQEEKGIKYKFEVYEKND
# Mus musculus [5] = assay: Tumor growth delay of subcutaneously implanted SCC-VII squamous cell carcinoma in mice; conditions: route subcutaneous
# Mus musculus [6] = assay: Tumor size of subcutaneously implanted SCC-VII squamous cell carcinoma in mice on day 0; conditions: route subcutaneous
# Mus musculus [7] = assay: Tumor size of subcutaneously implanted SCC-VII squamous cell carcinoma in mice on day 7; conditions: route subcutaneous
# Mus musculus [8] = assay: Time to reach 10 mm Tumor size of subcutaneously implanted SCC-VII squamous cell carcinoma in mice; conditions: route subcutaneous
# 786-0 [9] = assay: The IC50 value was measured on 786-0 cell line in ovarian tumor; format: functional, cell-based; conditions: Homo sapiens, in the assay text read “renal” for “ovarian”; how it was run: as §1
# OVCAR-3 [10] = assay: The IC50 value was measured on OVCAR-3 cell line in ovarian tumor; format: functional, cell-based; conditions: Homo sapiens; how it was run: as §1
# SCC-25 = assay: In vitro antitumor activity against SCC25 human head and neck squamous carcinoma cells containing 10% fetal bovine serum; format: functional, cell-based
# How it was run: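 Clonogenic assay. Cells kept in Dulbecco's MEM with 10% FBS and hydrocortisone (400 µg/L). Exponential-phase cells preincubated without drug for 48 h, exposed to 0.01-5000 nM for 72 h, then replated in fresh medium. After 14 days, colonies of ≥5 cells stained with crystal violet and counted. Survival taken as % of untreated controls and IC50 estimated from a log-log plot. Replicate plates, at least three separate days.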
# 786-0 [11] = assay: cells; conditions: Homo sapiens
# LOX IMVI [12] = assay: The IC50 value was measured on LOX […] cell line in melanoma tumor ty; format: functional, cell-based; conditions: Homo sapiens; how it was run: as §1
SMILES,IC50 (A549),IC50 (ACHN),IC50 (DU-145),IC50 (EKVX),IC50 (HCT-116),IC50 (HT-29),IC50 (KM12),IC50 (NCI/ADR-RES),IC50 (MCF7),IC50 (Malme-3M),IC50 (NCI-H23),IC50 (NCI-H460),IC50 (NCI-H522),IC50 (OVCAR-8),IC50 (OVCAR-5),IC50 (PC-3),IC50 (SF-268),IC50 (SW-620),IC50/[E] (nM milliunit-1) [4],IC50 (SCC-25),further results
Nc1nc(N)c2nc(CNc3ccc(C(=O)NC(CCNC(=O)c4ccccc4C(=O)O)C(=O)O)cc3)cnc2n1 (stereo unspecified),0.022 µM,0.045 µM,0.034 µM,0.021 µM,0.005 µM,0.0098 µM,> 1 µM,> 1 µM,> 1 µM,> 1 µM,0.032 µM,0.014 µM,> 1 µM,0.0081 µM,0.086 µM,0.0067 µM,> 0.1 µM,0.0063 µM,2.5,,IC50 (786-0 [1]): 0.0092 µM; IC50 (LOX IMVI [2]): 0.0044 µM; IC50 (OVCAR-3 [3]): > 1 µM; IC50 (SF-539): 0.057 µM; IC50 (SK-MEL-28): > 1 µM; IC50 (SNB-75): > 1 µM; IC50 (SK-MEL-5): 0.085 µM; IC50 (UO-31): 0.008 µM; IC50 (UACC-62): 0.012 µM; IC50 (HCT-15): 0.0072 µM; TGD (Mus musculus [5]): 2.6 days; Tumor size (Mus musculus [6]): 1.1 mm; Tumor size (Mus musculus [7]): 5.1 mm; Time (Mus musculus [8]): 9.8 days
Nc1nc(N)c2nc(CNc3ccc(C(=O)NC(CNC(=O)c4ccccc4C(=O)O)C(=O)O)cc3)cnc2n1 (stereo unspecified),0.023 µM,,,,,,,,,,,,,,,,,,3.5,,
Nc1nc(N)c2nc(CNc3ccc(C(=O)NC(CCCNC(=O)c4ccccc4C(=O)O)C(=O)O)cc3)cnc2n1 (stereo unspecified),0.0013 µM,0.0024 µM,0.0095 µM,0.023 µM,0.0003 µM,0.0012 µM,0.0032 µM,0.0027 µM,0.0036 µM,0.002 µM,0.0044 µM,0.0005 µM,0.023 µM,0.0024 µM,0.0025 µM,> 0.1 µM,0.0025 µM,0.0019 µM,2,0.0003 µM,IC50 (786-0 [9]): 0.0006 µM; IC50 (LOX IMVI [2]): 0.0004 µM; IC50 (OVCAR-3 [10]): > 0.1 µM; IC50 (SF-539): 0.0037 µM; IC50 (SK-MEL-28): 0.0046 µM; IC50 (SNB-75): > 10 µM; IC50 (SK-MEL-5): 0.006 µM; IC50 (UO-31): 0.0055 µM; IC50 (UACC-62): 0.0018 µM; IC50 (HCT-15): 0.0012 µM; TGD (Mus musculus [5]): 5 days; Tumor size (Mus musculus [6]): 2.1 mm; Tumor size (Mus musculus [7]): 6.8 mm; Time (Mus musculus [8]): 12 days
CN(Cc1cnc2nc(N)nc(N)c2n1)c1ccc(C(=O)N[C@@H](CCC(=O)O)C(=O)O)cc1 [METHOTREXATE],0.023 µM,0.04 µM,0.023 µM,> 1 µM,0.03 µM,0.032 µM,0.042 µM,0.078 µM,0.036 µM,> 1 µM,0.043 µM,0.028 µM,0.229 µM,0.031 µM,> 1 µM,0.002 µM,0.052 µM,0.033 µM,,0.027 µM,IC50 (LOX IMVI [2]): 0.026 µM; IC50 (OVCAR-3 [3]): 0.398 µM; IC50 (SF-539): 0.035 µM; IC50 (SK-MEL-28): > 1 µM; IC50 (SNB-75): > 10 µM; IC50 (SK-MEL-5): 0.087 µM; IC50 (UO-31): 0.191 µM; IC50 (UACC-62): 0.028 µM; IC50 (HCT-15): 0.03 µM; IC50 (786-0 [11]): 0.033 µM; TGD (Mus musculus [5]): 5 days; Tumor size (Mus musculus [6]): 1.6 mm; Tumor size (Mus musculus [7]): 7.3 mm; Time (Mus musculus [8]): 12 days
Nc1nc(N)c2nc(CNc3ccc(C(=O)NC(CCCNC(=O)c4cc(Cl)c(Cl)cc4C(=O)O)C(=O)O)cc3)cnc2n1 (stereo unspecified),,,,,,,,,,,,,,,,,,,2.4,0.018 µM,
Nc1nc(N)c2nc(CNc3ccc(C(=O)NC(CCCNC(=O)c4cccc(C(=O)O)c4)C(=O)O)cc3)cnc2n1 (stereo unspecified),0.045 µM,,,,,,,,,,,,,,,,,,2.2,0.0029 µM,
Nc1nc(N)c2nc(CNc3ccc(C(=O)NC(CCCCNC(=O)c4ccccc4C(=O)O)C(=O)O)cc3)cnc2n1 (stereo unspecified),0.0052 µM,0.0052 µM,0.0091 µM,0.036 µM,0.0006 µM,0.0057 µM,0.0049 µM,0.0091 µM,0.005 µM,> 1 µM,0.0092 µM,0.0042 µM,> 1 µM,0.0059 µM,> 1 µM,0.005 µM,0.0084 µM,0.0034 µM,,,IC50 (LOX IMVI [12]): 0.0009 µM; IC50 (OVCAR-3 [3]): > 1 µM; IC50 (SF-539): 0.026 µM; IC50 (SK-MEL-28): > 1 µM; IC50 (SK-MEL-5): 0.091 µM; IC50 (UO-31): 0.0078 µM; IC50 (UACC-62): > 1 µM; IC50 (HCT-15): 0.0052 µM
Nc1nc(N)c2nc(CNc3ccc(C(=O)NC(CCCNC(=O)c4ccc(C(=O)O)cc4)C(=O)O)cc3)cnc2n1 (stereo unspecified),3.3 µM,,,,,,,,,,,,,,,,,,2.8,0.072 µM,
